# Test: Toxicity liver stage against HepG2, at 10uM
# Assay type: cell-based
# Design: test concentration 10 uM, cell line HepG2-A16-CD81EGFP
# Details: human, HepG2-A16-CD81EGFP cells; read-out: INHIBITION
# In short: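 Uninfected HepG2-A16-CD81EGFP cells, 3 × 10^3 per well, 1536-well, plated on prespotted compound at 10 μM final, parasite-free screening media added to match infected plates; puromycin 10 μM positive, DMSO 0.5% negative; run in parallel with 48 h PbLuc assay at 37 °C, 5% CO2; viability by CellTiter-Glo luminescence, normalized to controls.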
row,SMILES,cytotoxicity at 10 µM [%]
1,COc1cccc(CNC(C)C)c1OCc1ccc(C)cc1,0.438
2,CCS(=O)(=O)N1C[C@@H](C(=O)NC(C)C)[C@@]2(Cc3ccccc3C(=O)N2)C1,1.11
3,CC(=O)N1CC[C@@H]2CN(C(=O)c3ccco3)CCO[C@@H]2C1,2.93
4,O=S(=O)(c1ccccc1N1CC(n2cccn2)C1)C(F)(F)F,6.68
5,O=C(NC1CCN(c2cccc(OC(F)(F)F)c2)C1=O)C1CC1 (stereo not drawn),19.2
6,Cc1cccc(C(C(=O)NC(C)(C)CN2CCCC2)N(C)C)c1 (stereo not drawn),-3.73
7,Cn1ccnc1CN1C(=O)CO[C@H]2CN(CCCc3ccccc3)C[C@H]21,4.22
8,CNC(=O)[C@@]12CCO[C@@H]1CCN(Cc1ccc3c(c1)OCO3)C2,1.75
9,CCc1nc(C2CCCN2C(=O)c2ccc3c(c2)nnn3C)no1 (stereo not drawn),-4.35
10,O=S(=O)(NCCCn1cncn1)c1ccc2c(c1)OCCCO2,3.51
11,Cc1nc(CNC(=O)Nc2cc(C(F)(F)F)c[nH]c2=O)cs1,0.868
12,Cc1nnsc1C(=O)N1CCCC(n2nnc3cc(F)ccc32)C1 (stereo not drawn),3.49
13,O=C1CCC(c2nc(C3CCNCC3)no2)N1 (stereo not drawn),-3.96
14,O=C(c1ccoc1)N1C[C@@H]2OCCN(c3ncccn3)[C@@H]2C1,5.09
15,CC(=O)N1CCCC1C(=O)NCCOc1c(C)cccc1C (stereo not drawn),-24.1
16,COCC(C)(O)CNC(=O)c1cc(-c2ccc(F)cc2)nn1C (stereo not drawn),-5.1
17,O=c1ccc2c(n1Cc1cccnc1)CCN(C1CCOC1)CC2 (stereo not drawn),9.58
18,CC(C)N(Cc1ccccn1)C(=O)CN(C)C(=O)c1cccs1,2.31
19,CC(=O)N1C[C@@H]2CN(S(=O)(=O)C3CC3)CCO[C@@H]2C1,-107
20,CC1CN(CCOc2ccccc2C#N)CCN1Cc1nccn1C (stereo not drawn),-10.8
21,Cc1cn(-c2ccccc2)nc1NS(=O)(=O)c1ccc(C(=O)O)cc1F,-2.59
22,COCCC1(CO)CCCN(C(=O)c2cc(C#N)c(=O)[nH]c2C)C1 (stereo not drawn),-37.7

row,SMILES,cytotoxicity at 10 µM [%]
1,Clc1ccc2cccnc2c1CN1CCn2c(nnc2C2CC2)C1,-2.19
2,Cc1nc(C2CCCN2Cc2cc(=O)n(C)c(=O)n2C)no1 (stereo not drawn),-0.222
3,COc1ccc(CN2CC[C@H]3[C@H]2CC(=O)N3Cc2cccc(C)n2)cc1,1.2
4,O=C([C@H]1C[C@H]2CN(c3ncc(F)cn3)C[C@@H]1O2)N1CCOCC1,-109
5,CNC(=O)C1CN(C(=O)c2ccccc2)Cc2cn(C)nc21 (stereo not drawn),-1.5
6,COc1cc(C(=O)NS(=O)(=O)c2cncc(Br)c2)ccc1C,-2.45
7,CSc1ccc(-c2nc(CN3CCNCC3C)c(C)o2)cc1 (stereo not drawn),-5.58
8,CCC1=N[C@@]2(CC[C@@H]3CN(C(=O)NCC(C)C)C[C@@H]32)C(=O)N1CC1CC1,9.61
9,O=C(CC1CC1)N1CCC(O)(CN2CCN(c3ccccc3)CC2)C1 (stereo not drawn),-11.2
10,CC1CN(c2ccc(CNC(=O)NCCn3ccnc3)cn2)CCO1 (stereo not drawn),8.4
11,CN(C)S(=O)(=O)N1CC[C@]2(O)CCN(c3nc4ccccc4s3)C[C@@H]2C1,-1.82
12,CCS(=O)(=O)N1CCC2(C1)C(=O)N(C)CCN2Cc1ccncc1 (stereo not drawn),-4.78
13,C[C@@H]1CN(C2(C(=O)N3CCNCC3)Cc3ccccc3C2)C[C@H](C)O1,-4.17
14,Cc1cnn(-c2ccc(C(=O)N3CCCC(n4ccnc4C)C3)cc2)c1 (stereo not drawn),-9.99
15,CN(Cc1ccco1)Cc1cnc2n1CCN(c1ccccn1)CC2,-0.48
16,COc1cc(C2(C(=O)N3CCN(CC(C)(C)O)CC3)CC2)ccc1C,-0.0264
17,CN(C)C(=O)C1CCCN1CCCNC(=O)Cc1ccccc1F (stereo not drawn),0.646
18,CCc1cnc(C)nc1N1CCN(C(N)=O)CC1,-46.3
19,CN(C)C(=O)COC[C@@]12CCC[C@@H]1CN(C1CCC1)C2,-1.25
20,COC(=O)c1occc1Cn1cc(Br)cn1,-5.63
21,CCc1c(C)nc2ccccc2c1N1CCC(NC(C)=O)CC1,11.2
22,CC(C)(C)c1ccn(C2(C(=O)O)CCN(c3ncccc3C#N)CC2)n1,-7.6

row,SMILES,cytotoxicity at 10 µM [%]
1,COCCN1CCN(C(=O)c2ccc(C)cc2OC)[C@H]2CS(=O)(=O)C[C@H]21,-3.81
2,O=C(Cc1cccs1)N1C[C@@H]2CN(Cc3ccoc3)CCO[C@@H]2C1,-70.8
3,O=C(c1ccsc1)N1CCc2c(CNc3nccs3)n[nH]c2C1,10.9
4,COCCCC1(CO)CCCN(CCc2ccccn2)C1 (stereo not drawn),7.42
5,COc1ccc(CN2CC[C@@H]3CN(S(C)(=O)=O)CCO[C@@H]3C2)cc1,-1.55
6,CC(C)C(=O)NC1COC2(CCN(Cc3cccnc3)CC2)C1 (stereo not drawn),2.11
7,CN(C)Cc1ccnc(C2CCCN2Cc2ccncc2)n1 (stereo not drawn),1.36
8,NC(=O)c1cnc(NC2CC2)nc1CCNC(=O)CC1CCCC1,3.29
9,CCn1cnnc1CNC(=O)Cc1ccc2c(c1)OCCO2,-3.27
10,N#CC1COCCN1C(=O)c1ccc2[nH]cnc2c1 (stereo not drawn),-2.87
11,Cc1nc(C)n(CC2CCCN(Cc3nc(C)c(C)o3)C2)n1 (stereo not drawn),-2.68
12,CCC(C)NC(=O)c1cc(S(=O)(=O)N2CCCC2)c(C)s1 (stereo not drawn),-2.6
13,CCN1CCCc2cc(CN3CCc4c(nc(C)[nH]c4=O)C3)ccc21,-1.02
14,Cc1ccc(C2CN(Cc3cnc(-c4cccnc4)s3)CCO2)o1 (stereo not drawn),-10.9
15,Cn1cc(CN2CC[C@]3(C[C@H](Oc4ccccn4)CO3)C2)cn1,10.8
16,Cc1cc(CCC(=O)NCc2nccn2C)ccc1Br,2.95
17,Cc1cnc(C(=O)N2C[C@H]3CCCC(OCc4cccnc4)[C@H]3C2)cn1 (stereo partly drawn),3.51
18,Cc1cc(C2CCCN2Cc2ccc(S(=O)(=O)N3CCCC3)o2)on1 (stereo not drawn),-11.9
19,CNC(=O)N1CC[C@@H]2CN(Cc3ccccc3)S(=O)(=O)[C@@H]2CC1,-96.6
20,COc1cccc(S(=O)(=O)NC(=O)C2CC(c3ccccc3)=NO2)c1 (stereo not drawn),3.73
21,CC(C)C1SCC(=O)Nc2c1cnn2-c1ccc(F)cc1 (stereo not drawn),1.23
22,Cc1cc(CC(=O)N(C)Cc2cccc(OC(C)C)c2)n[nH]1,1.1

row,SMILES,cytotoxicity at 10 µM [%]
1,Cc1ccsc1CNC(=O)CSc1nnc[nH]1,-0.655
2,CCOc1ncccc1NC(=O)NC1CCN(c2ncccn2)CC1,-33.3
3,COc1c(C2CCCN2Cc2cn3ccsc3n2)c(C)nn1C (stereo not drawn),-51.2
4,CC(C)N1CCC(C(=O)N(C)CC(=O)c2ccc(O)cc2)CC1,-4.33
5,COc1cccc(F)c1CN1CCC(c2nc(C)cc(C)n2)C1 (stereo not drawn),6.83
6,CN1CC(=O)N(c2ccccc2)CC12CCN(S(C)(=O)=O)C2 (stereo not drawn),-75.7
7,CC(=O)N1CCCn2c(nc(CNS(=O)(=O)C3CC3)cc2=O)C1,2.71
8,Cc1ccc(S(=O)(=O)N2CCC3(CC(C(=O)NCC4CC4)=NO3)C2)cc1 (stereo not drawn),4.35
9,Cc1cc(C)n(CC2CN(CC(=O)NC3(C#N)CCCC3)CCO2)n1 (stereo not drawn),-2.49
10,O=C(NCC1CCS(=O)(=O)C1)c1cccc(CN2CCCC2)c1 (stereo not drawn),-0.986
11,CN(C)CCNCC1COCc2c(-c3ccnn3C)nnn2C1 (stereo not drawn),-99.9
12,CC(c1cccc(S(N)(=O)=O)c1)N(C)CCCOc1ccccc1 (stereo not drawn),-1.99
13,CCC(CC)C(CNC(=O)Nc1cnn(CCOC)c1)N(C)C (stereo not drawn),-6.87
14,COCCN(C)c1ccc(NCc2cscn2)nc1,0.513
15,Cc1cc(C(=O)N2CCN(Cc3ccsc3)CC2)n(C)n1,1.98
16,Cc1cccc2c1ccn2CC(=O)O,9.49
17,COc1cc(C(C)=O)ccc1SCC(=O)Nc1ccccn1,11.7
18,CCOC(=O)N1CCN(C(=O)c2cc(OCC)c3ccoc3c2)CC1,41.5
19,CC(C)n1c(C2CCCN(CC(=O)NC(N)=O)C2)nc2ccccc21 (stereo not drawn),-7.9
20,CCC(C(=O)N1CCN(C(=O)N2CCOCC2)CC1)n1cccn1 (stereo not drawn),2.35
21,Cc1nccn1-c1cccc(C2CCCN2)n1 (stereo not drawn),10.6
22,CC(C)(C)CC(=O)N[C@@H]1CO[C@H](CNC(=O)c2ccncc2)[C@H]1O,-3.81

row,SMILES,cytotoxicity at 10 µM [%]
1,Cc1noc(COCC(=O)N2CCCC(c3nccs3)C2)n1 (stereo not drawn),0.172
2,CC(c1nc(C2CC2)no1)N1CCN(Cc2ccccc2)CC1 (stereo not drawn),-5
3,CCOCCN1C[C@H](C(=O)Nc2cccnc2)[C@@H]2CCO[C@@H]2C1,-101
4,COc1ncccc1C(=O)N1CC[C@H]2C[C@@H](C)O[C@@H]2C1,-7.63
5,COc1ccccc1C1=NOC(CC2(C(=O)NC(C)C)CCOCC2)C1 (stereo not drawn),-20.4
6,O=C(c1ccsc1)N1CCc2c(COCc3ccncc3)cncc2C1,-1.48
7,CN1CCC(Oc2ccc(NC(=O)c3ccccc3)cc2)CC1,-5.13
8,Cc1cc(NC(=O)CN2CCn3c(nnc3C(C)C)C2)no1,-1.11
9,Cc1nn(C(C)C)c2cn(CC(=O)NC3CCSCC3)nc12,-2.72
10,O=C(NCC1CCOC1)c1csc(-c2ccccc2)n1 (stereo not drawn),-0.755
11,CN1CCCC1c1cccc(Cc2ccc(F)cc2)n1 (stereo not drawn),4.3
12,CCCS(=O)(=O)N1Cc2ccnn2CC(c2nc(C)no2)C1 (stereo not drawn),5.98
13,CCS(=O)(=O)N1C[C@H]2CN(c3cnn(C)c3)C(=O)[C@H]2C1,-1.19
14,Cc1noc(C)c1CN1CCCC2(CCN(C(=O)CC3CC3)C2)C1 (stereo not drawn),7.71
15,N#CC1(C(=O)N2CCN(Cc3cscn3)CC2)CCCCC1,-3.27
16,CCS(=O)(=O)N1Cc2cncn2CC(C(=O)NCC2CC2)C1 (stereo not drawn),-97.6
17,CN(Cc1nnc(-c2ccco2)o1)CC1CCCN1c1cccnn1 (stereo not drawn),5.68
18,CCOc1ccnc(N2CCN(C(=O)c3cccnc3O)CC2)n1,-6.51
19,O=C(NCCNc1cnccn1)N1CCCCCC1,-3.33
20,N#Cc1ncn(CC(=O)Nc2cc(Cl)ccc2F)n1,-2.75

# Source: ChEMBL document CHEMBL4513216, “Probing the Open Global Health Chemical Diversity Library for Multistage-Active Starting Points for Next-Generation Antimalarials” (ACS Infect Dis, 2020)
